Columns and labels:
Rattus norvegicus [1] = species: Rattus norvegicus; assay: Anticonvulsant activity against maximal electroshock seizures(MES) in rats; format: functional
Method in brief: (§1)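 Adult male Wistar rats (200-250 g), groups of 10, dosed ip in 80% DMSO/20% distilled water. 60 min later a 50-mA, 60-Hz alternating current was given through ear electrodes for 0.2 s. Protection was absence of tonic hind limb extension. ED50 (±95% confidence limits) by Litchfield and Wilcoxon.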

Mus musculus [2] = species: Mus musculus; assay: Anticonvulsant activity against audiogenic seizures in DBA/2 mice; format: functional
Method in brief: (§2)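 DBA/2 mice of either sex (6-12 g, 21-25 days old), dosed ip in 80% DMSO/20% distilled water. 45 min later exposed to a mixed-frequency 109-dB sound for up to 60 s. Latency to and incidence of wild running, clonus, tonus and respiratory arrest were scored. ED50 (±95% confidence limits) by Litchfield and Wilcoxon.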

[3] = Relative lipophilicity; format: physicochemical; settings: reversed-phase TLC, acetone/water 2:1
Method in brief: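 Reversed-phase TLC on silanized silica gel plates dried 1 h at 105 °C, with acetone/water 2:1 v/v as mobile phase. Compounds were applied from chloroform solution (3 mg/mL). Rf is the mean of five runs with different plate positions, and RM = log[(1/Rf) - 1].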

Rattus norvegicus [4] = species: Rattus norvegicus; assay: Compound was tested for its activity against tonic hind limb extension in MES test in rats; Completely antagonized; format: functional, Hindlimb; method in brief: as §1
Mus musculus [5] = species: Mus musculus; assay: Compound was tested for its activity against clonic seizures phase in […] mice; Completely protected; format: functional; method in brief: as §2

SMILES | RM [3] | ED50 (Rattus norvegicus [1]) [µmol/kg] | ED50 (Mus musculus [2]) [µmol/kg] | Activity (Rattus norvegicus [4]) [µM/kg] | Activity (Mus musculus [5]) [µM/kg]
O=C1CCC2(c3ccc(Cl)cc3)Nc3ccc(Cl)cc3N12 (centres undefined) | 0.073 | 501 | 347 | – | –
O=C1CCC2(c3ccc(F)cc3)Nc3ccc(Cl)cc3N12 (centres undefined) | 0.028 | 198 | 178 | – | –
O=C1CCC2(c3ccccc3)Nc3cc(Cl)ccc3N12 (centres undefined) | -0.007 | 126 | 95.9 | – | –
O=C1CCC2(c3ccc(F)cc3)Nc3cc(Cl)ccc3N12 (centres undefined) | 0.019 | 105 | 87.3 | – | –
O=C1CCC2(c3ccc(Cl)cc3)Nc3ccccc3N12 (centres undefined) | -0.033 | 234 | 166 | – | –
O=C1CCC2(c3ccccc3)Nc3ccccc3N12 (centres undefined) | -0.131 | 200 | 161 | – | –
O=C1CCC2(c3ccc(Cl)cc3)Nc3cc(Cl)ccc3N12 (centres undefined) | 0.068 | 281 | 143 | – | –
O=C1CCC2(c3ccc(F)cc3)Nc3ccccc3N12 (centres undefined) | -0.084 | 575 | 356 | – | –
O=C1CCC2(c3ccccc3)Nc3ccc(Cl)cc3N12 (centres undefined) | -0.005 | 271 | 179 | – | –
O=C1NC(=O)C(c2ccccc2)(c2ccccc2)N1 [PHENYTOIN] | – | 55.5 | 19.8 | – | –
CCCC(CCC)C(=O)O [VALPROIC ACID] | – | 1890 | 1230 | – | –

The next lines start with results.

RM [3] | SMILES | ED50 (Rattus norvegicus [1]) [µmol/kg] | ED50 (Mus musculus [2]) [µmol/kg] | Activity (Rattus norvegicus [4]) [µM/kg] | Activity (Mus musculus [5]) [µM/kg]
-0.279 | Cc1ccc2c(c1)N1C(=O)CCC1(C)N2 (centres undefined) | 197 | 122 | – | –
-0.284 | Cc1ccc2c(c1)NC1(C)CCC(=O)N21 (centres undefined) | 141 | 97.7 | – | –
-0.341 | CC12CCC(=O)N1c1ccccc1N2 (centres undefined) | 35.5 | 26.3 | 200 | 100
-0.167 | CC12CCC(=O)N1c1ccc(Cl)cc1N2 (centres undefined) | 88.2 | 79.4 | – | –
-0.187 | CC12CCC(=O)N1c1ccc([N+](=O)[O-])cc1N2 (centres undefined) | > 600 | > 600 | – | –
-0.237 | CC12CCC(=O)N1c1cc([N+](=O)[O-])ccc1N2 (centres undefined) | > 600 | > 600 | – | –
-0.162 | CC12CCC(=O)N1c1cc(Cl)ccc1N2 (centres undefined) | 234 | 148 | – | –
